# Test results from paper PMC7064889 (Chembiochem, 2019).
# Experiments:
# Assay type in all cases: cell-based, human
# M21 cells [1] = experiment: live cell imaging
# How it was run: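 Cells were grown overnight on glass-slip chambers and counterstained with LysoTracker Red DND-99. They were then incubated 10 min with fluorescent test peptide: 5 μM for the non-PEGylated peptide, 10 μM for the 5 kDa PEGylated peptide. Washing was careful but thorough. Confocal live-cell microscopy followed, with z-stacking and gain set in the peptide channel.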
# M21 cells [2] = experiment: flow cytometry uptake, M21 cells
# How it was run: (§1)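 Cells (2×10^6) were incubated with fluorescently labelled cyclic RGD test peptide (30 μM) for 0, 10 or 30 min. They were washed with buffer and analysed by flow cytometry. The negative control received no peptide.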
# M21L cells = experiment: flow cytometry uptake, M21L cells
# How it was run: as §1
# [3] = peptide 30 μM, 0, 10, 30 min, 37 °C, medium without FCS
substance,measurement,setting,value
c(RGDw(pyren‐1‐yl)K(PEG5000)) [peptide 2],"colocalization with lysosomes, M21","M21 cells [1]; LysoTracker Red DND-99, 10 min, 37 °C, peptide 1 5 μM, peptide 2 10 μM",colocalizes largely with lysosomes
same,"localization by z-stacking, M21","M21 cells [1]; Z-stack, peptide 10 μM, 10 min",presence of peptide inside the cells
same,mode of uptake (conclusion from flow cytometry and live cell imaging),"M21 cells [2]; M21 versus M21L cells, flow cytometry 30 μM plus imaging",integrin‐mediated endocytosis
same,"0 min sample versus negative control (no peptide), M21","M21 cells [2]; peptide 30 μM, 0 min",largely overlaps with the 0 min samples
same,"uptake selectivity M21 versus M21L, flow cytometry","M21 cells [2]; peptide 30 μM, 0, 10, 30 min",uptake of peptide 2 only by M21 cells
same,"flow cytometry fluorescence, M21",M21 cells [2]; [3],significant fluorescence
same,"0 min sample versus negative control (no peptide), M21L","M21L cells; peptide 30 μM, 0 min",largely overlaps with the 0 min samples
same,"flow cytometry fluorescence, M21L",M21L cells; [3],not for αv deficient M21L cells
same,uptake in M21L cells (flow cytometry and live cell imaging),M21L cells; αv-deficient M21L cells,no uptake in αv‐deficient M21L cells
